Source: the RNAGym collection of RNA variant scans (doi:10.1038/s41586-018-0170-7)

B1: tRNA (parent)
chain: GUUCCGUUGGCGUAAUGGUAACGCGUCUCCCUCCUAAGGAGAAGACUGCGGGUUCGAGUCCCGUACGGAACG

Variants of: B1
Experiment: yeast fitness, log relative to wild type (ln ratio); higher = fitter; tRNA-Arg(CCU), competitive growth, 37 C, 1 M NaCl
Procedure, shortened: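 For each genotype, fitness is defined as the natural log of its generation number over the wild type's. The tRNA-Arg(CCU) variant library was on a HIS3 centromeric plasmid in BY4742 with the chromosomal gene removed, and pools were first grown 4 generations in SC-HIS at 30 °C and then ~6.5 generations (~26.5 h) in SC-HIS 1M NaCl at 37 °C. Generations were calculated from OD-scaled log2 output/input frequency, weighted by inverse variance across replicates, using counts from 125 bp paired-end Illumina sequencing.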

| Variant | yeast fitness (ln) |
| --- | --- |
| AGUCCUUUGGCGUAAUGGUAACGCGUUUCCCUCCUAAGGAGACGAUUGCGGGUUCGAGUCCCGUACGGGGUG [G1A U2G G6U C27U A43C C46U A69G A70G C71U] | -0.446 |
| AGUCCUUUGGCGUAAUGGUAACGCGUCUCCCUCCUAAGGAGAAGACUGCGGGUUCGAGUCCCGUACGGGAUG [G1A U2G G6U A69G C71U] | -0.224 |
| AGUCCUUUGGCGUAAUGGUAACGCGUUUCCCUCCUAAGGAGACGACUGCGGGUUCGAGUCCCGUACGGAGCG [G1A U2G G6U C27U A43C A70G] | -0.419 |
| AGUCCUUUGGCGUAAUGGUAACGCGUUUCCCUCCUAAGGAGACGACUGCGGGUUCGAGUCCCGUACGGAUCG [G1A U2G G6U C27U A43C A70U] | -0.338 |
| AGUCCUUUGGCGUAAUGGUAACGCGUUUCCCUCCUAAGGAGACGAUUGCGGGUUCGAGUCCCGUACGGGAUG [G1A U2G G6U C27U A43C C46U A69G C71U] | -0.39 |
| AGUCCUUUGGCGUAAUGGUAACGCGUUUCCCUCCUAAGGAGACGACUGCGGGUUCGAGUCCCGUACGGAUUG [G1A U2G G6U C27U A43C A70U C71U] | -0.415 |
| AGUCCUUUGGCGUAAUGGUAACGCGUUUCCCUCCUAAGGAGACGAUUGCGGGUUCGAGUCCCGUACGGAUCG [G1A U2G G6U C27U A43C C46U A70U] | -0.341 |
| AGUCCUUUGGCGUAAUGGUAACGCGUUUCCCUCCUAAGGAGACGAUUGCGGGUUCGAGUCCCGUACGGAGCG [G1A U2G G6U C27U A43C C46U A70G] | -0.387 |
| AGUCCUUUGGCGUAAUGGUAACGCGUUUCCCUCCUAAGGAGACGAUUGCGGGUUCGAGUCCCGUAAGGAGUG [G1A U2G G6U C27U A43C C46U C66A A70G C71U] | -0.369 |
| AGUCCUUUGGCGUAAUGGUAACGCGUCUCCCUCCUAAGGAGAAGACUGCGGGUUCGAGUCCCGUACGGGGUG [G1A U2G G6U A69G A70G C71U] | -0.427 |
| AGUCCUUUGGCGUAAUGGUAACGCGUCUCCCUCCUAAGGAGAAGACUGCGGGUUCGAGUCCCGUACGGAGCG [G1A U2G G6U A70G] | -0.235 |
| AGUCCUUUGGCGUAAUGGUAACGCGUCUCCCUCCUAAGGAGAAGACUGCGGGUUCGAGUCCCGUACGGAUCG [G1A U2G G6U A70U] | -0.166 |
| AGUCCUUUGGCGUAAUGGUAACGCGUUUCCCUCCUAAGGAGACGAUUGCGGGUUCGAGUCCCGUAAGGAACG [G1A U2G G6U C27U A43C C46U C66A] | -0.25 |
| AGUCCUUUGGCGUAAUGGUAACGCGUUUCCCUCCUAAGGAGACGAUUGCGGGUUCGAGUCCCGUAAGGGUUG [G1A U2G G6U C27U A43C C46U C66A A69G A70U C71U] | -0.431 |
| AGUCCUUUGGCGUAAUGGUAACGCGUUUCCCUCCUAAGGAGACGAUUGCGGGUUCGAGUCCCGUACGGAUUG [G1A U2G G6U C27U A43C C46U A70U C71U] | -0.339 |
| AGUCCUUUGGCGUAAUGGUAACGCGUUUCCCUCCUAAGGAGACGAUUGCGGGUUCGAGUCCCGUAAGGAUUG [G1A U2G G6U C27U A43C C46U C66A A70U C71U] | -0.626 |
| AGUCCUUUGGCGUAAUGGUAACGCGUUUCCCUCCUAAGGAGACGAUUGCGGGUUCGAGUCCCGUACGGAGUG [G1A U2G G6U C27U A43C C46U A70G C71U] | -0.426 |
| AGUCCUUUGGCGUAAUGGUAACGCGUUUCCCUCCUAAGGAGACGAUUGCGGGUUCGAGUCCCGUAAGGAAUG [G1A U2G G6U C27U A43C C46U C66A C71U] | -0.41 |
| AGUCCUUUGGCGUAAUGGUAACGCGUUUCCCUCCUAAGGAGACGAUUGCGGGUUCGAGUCCCGUACGGAACG [G1A U2G G6U C27U A43C C46U] | -0.363 |

| Variant | yeast fitness (ln) |
| --- | --- |
| AGUCCUUUGGCGUAAUGGUAACGCGUCUCCCUCCUAAGGAGACGACUGCGGGUUCGAGUCCCGUACGGAAUG [G1A U2G G6U A43C C71U] | -0.307 |
| AGUCCUUUGGCGUAAUGGUAACGCGUCUCCCUCCUAAGGAGAAGACUGCGGGUUCGAGUCCCGUACGGGGCG [G1A U2G G6U A69G A70G] | -0.183 |
| AGUCCUUUGGCGUAAUGGUAACGCGUCUCCCUCCUAAGGAGAAGACUGCGGGUUCGAGUCCCGUACGGGUCG [G1A U2G G6U A69G A70U] | -0.278 |
| AGUCCUUUGGCGUAAUGGUAACGCGUUUCCCUCCUAAGGAGAAGACUGCGGGUUCGAGUCCCGUACGGAACG [G1A U2G G6U C27U] | -0.148 |
| AGUCCUUUGGCGUAAUGGUAACGCGUUUCCCUCCUAAGGAGACGACUGCGGGUUCGAGUCCCGUACGGGUUG [G1A U2G G6U C27U A43C A69G A70U C71U] | -0.494 |
| AGUCCUUUGGCGUAAUGGUAACGCGUUUCCCUCCUAAGGAGACGAUUGCGGGUUCGAGUCCCGUAAGGAUCG [G1A U2G G6U C27U A43C C46U C66A A70U] | -0.309 |
| AGUCCUUUGGCGUAAUGGUAACGCGUUUCCCUCCUAAGGAGACGAUUGCGGGUUCGAGUCCCGUACGGGUUG [G1A U2G G6U C27U A43C C46U A69G A70U C71U] | -0.41 |
| AGUCCUUUGGCGUAAUGGUAACGCGUCUCCCUCCUAAGGAGAAGACUGCGGGUUCGAGUCCCGUACGGGUUG [G1A U2G G6U A69G A70U C71U] | -0.255 |
| AGUCCUUUGGCGUAAUGGUAACGCGUUUCCCUCCUAAGGAGACGACUGCGGGUUCGAGUCCCGUACGGGGUG [G1A U2G G6U C27U A43C A69G A70G C71U] | -0.449 |
| AGUCCUUUGGCGUAAUGGUAACGCGUUUCCCUCCUAAGGAGACGACUGCGGGUUCGAGUCCCGUACGGAACG [G1A U2G G6U C27U A43C] | -0.3 |
| AGUCCUUUGGCGUAAUGGUAACGCGUCUCCCUCCUAAGGAGAAGACUGCGGGUUCGAGUCCCGUACGGAUUG [G1A U2G G6U A70U C71U] | -0.22 |
| AGUCCUUUGGCGUAAUGGUAACGCGUUUCCCUCCUAAGGAGACGACUGCGGGUUCGAGUCCCGUACGGAGUG [G1A U2G G6U C27U A43C A70G C71U] | -0.588 |
| AGUCCUUUGGCGUAAUGGUAACGCGUUUCCCUCCUAAGGAGACGACUGCGGGUUCGAGUCCCGUACGGGUCG [G1A U2G G6U C27U A43C A69G A70U] | -0.454 |
| AGUCCUUUGGCGUAAUGGUAACGCGUUUCCCUCCUAAGGAGACGACUGCGGGUUCGAGUCCCGUACGGGGCG [G1A U2G G6U C27U A43C A69G A70G] | -0.326 |
| AGUCCUUUGGCGUAAUGGUAACGCGUUUCCCUCCUAAGGAGACGAUUGCGGGUUCGAGUCCCGUAAGGGGUG [G1A U2G G6U C27U A43C C46U C66A A69G A70G C71U] | -0.337 |
| AGUCCUUUGGCGUAAUGGUAACGCGUUUCCCUCCUAAGGAGACGACUGCGGGUUCGAGUCCCGUACGGGAUG [G1A U2G G6U C27U A43C A69G C71U] | -0.479 |
| AGUCCUUUGGCGUAAUGGUAACGCGUUUCCCUCCUAAGGAGACGAUUGCGGGUUCGAGUCCCGUACGGGGCG [G1A U2G G6U C27U A43C C46U A69G A70G] | -0.192 |
| AGUCCUUUGGCGUAAUGGUAACGCGUUUCCCUCCUAAGGAGACGAUUGCGGGUUCGAGUCCCGUACGGGUCG [G1A U2G G6U C27U A43C C46U A69G A70U] | -0.463 |
| AGUCCUUUGGCGUAAUGGUAACGCGUCUCCCUCCUAAGGAGAAGACUGCGGGUUCGAGUCCCGUACGGAGUG [G1A U2G G6U A70G C71U] | -0.256 |
